Source: ChEMBL document CHEMBL2439981, “Design, synthesis, and biological evaluation of bone-targeted proteasome inhibitors for multiple myeloma” (Bioorg Med Chem Lett, 2013)

Experiments:
Type in all cases: functional, cell-based
[1] = tested on: 5TGM1; assay: (§1) Cytotoxicity against mouse 5TGM1 cells after 48 to 72 hrs by SRB assay
In short: (§2)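 Cells seeded in triplicate at 3,000 per well in RPMI with 10% fetal bovine serum; drugs added after 24 h at six or more concentrations (1–18 nM in the dose-response figure). Exposure 72 h per methods and figure legend, 48 h per table footnote. Sulforhodamine B colorimetric read-out. IC50 from growth-inhibition curve, mean ±SD of at least 3 independent experiments.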

[2] = as §1; in short: as §2
[3] = tested on: RPMI-8226; assay: Cytotoxicity against human RPMI8226 cells after 48 to 72 hrs by SRB assay; in short: as §2

Row | SMILES | inhibition [1] | IC50 [2] [nM] | IC50 [3] [nM] | inhibition [3]
1 | CC(C)C[C@H](NC(=O)[C@H](Cc1ccccc1)NC(=O)c1cnc(C(=O)NCCCC(O)(P(=O)(O)O)P(=O)(O)O)cn1)B(O)O | Dose-dependent effect | 7.59 | 10.2 | Dose-dependent effect
2 | CC(C)C[C@H](NC(=O)[C@H](CC(C)C)NC(=O)[C@H](CC(C)C)NC(=O)OCc1ccc(C(=O)NCCCC(O)(P(=O)(O)O)P(=O)(O)O)cc1)B(O)O | Dose-dependent effect | 4.89 | 12.5 | Dose-dependent effect
3 | CC(C)C[C@H](NC(=O)[C@H](Cc1ccccc1)NC(=O)c1cnccn1)B(O)O [BORTEZOMIB] | Dose-dependent effect | 6.78 | 9.5 | Dose-dependent effect
4 | CC(C)C[C@H](NC(=O)[C@H](CC(C)C)NC(=O)[C@H](CC(C)C)NC(=O)OCc1ccccc1)B(O)O | Dose-dependent effect | 9.18 | 13.8 | Dose-dependent effect
5 | CC(C)C[C@H](NC(=O)[C@H](Cc1ccc(OCCCC(=O)NCCCC(O)(P(=O)(O)O)P(=O)(O)O)cc1)NC(=O)c1cnccn1)B(O)O | Dose-dependent effect | 9.39 | 11.5 | Dose-dependent effect
